Measurements: article PMC9486889 (Japanese Journal of Clinical Oncology, 2022)

Assay: Phase I dose-escalation: DLT/MTD and treatment-emergent adverse events
Assay type: in vivo, Japanese patients
Method in brief: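 Open-label, non-randomized 3+3 dose escalation, starting at 30 mg oral BIW with planned escalation to 50 mg, in continuous 4-week cycles. The DLT window was 28 days from first dose. DLTs were grade 4 hematologic toxicity, grade ≥3 febrile neutropenia, grade 3 thrombocytopenia with significant bleeding, other grade ≥3 non-hematologic toxicity, or troponin rising on 3 consecutive days. AEs were coded by MedDRA 19.1 and graded by CTCAE 4.03.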

Nc1cc(F)ccc1NC(=O)c1ccc(CNC(=O)/C=C/c2cccnc2)cc1 [HBI-8000, tucidinostat]
Grade 4 TEAE: Thrombocytopenia (40 mg BIW (N = 7)): 0 (0) n (%)
Grade 4 TEAE: White blood cell count decreased (40 mg BIW (N = 7)): 0 (0) n (%)
Number of patients with at least one related TEAE (40 mg BIW (N = 7)): 7 (100) n (%)
TEAE: Abdominal pain (40 mg BIW (N = 7)): 1 (14.3) n (%)
TEAE: Anaemia (40 mg BIW (N = 7)): 0 (0) n (%)
TEAE: Back pain (40 mg BIW (N = 7)): 2 (28.6) n (%)
TEAE: C-reactive protein increased (40 mg BIW (N = 7)): 1 (14.3) n (%)
TEAE: Decreased appetite (40 mg BIW (N = 7)): 2 (28.6) n (%)
TEAE: Diarrhoea (40 mg BIW (N = 7)): 1 (14.3) n (%)
TEAE: Dysgeusia (40 mg BIW (N = 7)): 1 (14.3) n (%)
TEAE: Fatigue (40 mg BIW (N = 7)): 1 (14.3) n (%)
TEAE: Headache (40 mg BIW (N = 7)): 1 (14.3) n (%)
TEAE: Hypertriglyceridaemia (40 mg BIW (N = 7)): 1 (14.3) n (%)
TEAE: Hyperuricaemia (40 mg BIW (N = 7)): 0 (0) n (%)
TEAE: Hypocalcaemia (40 mg BIW (N = 7)): 3 (42.9) n (%)
TEAE: Hypokalaemia (40 mg BIW (N = 7)): 1 (14.3) n (%)
TEAE: Insomnia (40 mg BIW (N = 7)): 1 (14.3) n (%)
TEAE: Nasopharyngitis (40 mg BIW (N = 7)): 2 (28.6) n (%)
TEAE: Nausea (40 mg BIW (N = 7)): 2 (28.6) n (%)
TEAE: Neutropenia (40 mg BIW (N = 7)): 2 (28.6) n (%)
TEAE: Neutrophil count decreased (40 mg BIW (N = 7)): 0 (0) n (%)
TEAE: Platelet count decreased (40 mg BIW (N = 7)): 3 (42.9) n (%)
TEAE: Pyrexia (40 mg BIW (N = 7)): 2 (28.6) n (%)
TEAE: Thrombocytopenia (40 mg BIW (N = 7)): 4 (57.1) n (%)
TEAE: Weight decreased (40 mg BIW (N = 7)): 2 (28.6) n (%)
TEAE: White blood cell count decreased (40 mg BIW (N = 7)): 1 (14.3) n (%)
Incidence of thrombocytopenia (40 mg BIW cohort): 57.1%
TEAEs that led to dose reduction or dose delay (40 mg BIW cohort): four
TEAEs that led to treatment discontinuation (40 mg BIW cohort): four
Grade 3: Number of patients with at least one TEAE (Total (N = 14)): 9 (64.3) n (%)
Grade 3 TEAE: Abdominal pain (Total (N = 14)): 1 (7.1) n (%)
Grade 3 TEAE: Alanine aminotransferase increased (Total (N = 14)): 1 (7.1) n (%)
Grade 3 TEAE: Anaemia (Total (N = 14)): 1 (7.1) n (%)
Grade 3 TEAE: Blood creatine phosphokinase increased (Total (N = 14)): 1 (7.1) n (%)
Grade 3 TEAE: Enterocolitis (Total (N = 14)): 1 (7.1) n (%)
Grade 3 TEAE: Erythema multiforme (Total (N = 14)): 1 (7.1) n (%)
Grade 3 TEAE: Erythema nodosum (Total (N = 14)): 1 (7.1) n (%)
Grade 3 TEAE: Hyperglycaemia (Total (N = 14)): 1 (7.1) n (%)
Grade 3 TEAE: Hypertriglyceridaemia (Total (N = 14)): 1 (7.1) n (%)
Grade 3 TEAE: Lymphocyte count decreased (Total (N = 14)): 1 (7.1) n (%)
Grade 3 TEAE: Neutropenia (Total (N = 14)): 1 (7.1) n (%)
Grade 3 TEAE: Neutrophil count decreased (Total (N = 14)): 2 (14.3) n (%)
Grade 3 TEAE: Parkinsonism (Total (N = 14)): 1 (7.1) n (%)
Grade 3 TEAE: Pyrexia (Total (N = 14)): 1 (7.1) n (%)
Grade 3 TEAE: Rash generalized (Total (N = 14)): 1 (7.1) n (%)
Grade 3 TEAE: Thrombocytopenia (Total (N = 14)): 2 (14.3) n (%)
Grade 3 TEAE: White blood cell count decreased (Total (N = 14)): 2 (14.3) n (%)
Grade 4: Number of patients with at least one TEAE (Total (N = 14)): 2 (14.3) n (%)
Grade 4 TEAE: Abdominal pain (Total (N = 14)): 0 (0) n (%)
Grade 4 TEAE: Alanine aminotransferase increased (Total (N = 14)): 0 (0) n (%)
Grade 4 TEAE: Anaemia (Total (N = 14)): 0 (0) n (%)
Grade 4 TEAE: Blood creatine phosphokinase increased (Total (N = 14)): 0 (0) n (%)
Grade 4 TEAE: Enterocolitis (Total (N = 14)): 0 (0) n (%)
Grade 4 TEAE: Erythema multiforme (Total (N = 14)): 0 (0) n (%)
Grade 4 TEAE: Erythema nodosum (Total (N = 14)): 0 (0) n (%)
Grade 4 TEAE: Hyperglycaemia (Total (N = 14)): 0 (0) n (%)
Grade 4 TEAE: Hypertriglyceridaemia (Total (N = 14)): 0 (0) n (%)
Grade 4 TEAE: Lymphocyte count decreased (Total (N = 14)): 0 (0) n (%)
Grade 4 TEAE: Neutropenia (Total (N = 14)): 2 (14.3) n (%)
Grade 4 TEAE: Neutrophil count decreased (Total (N = 14)): 0 (0) n (%)
Grade 4 TEAE: Parkinsonism (Total (N = 14)): 0 (0) n (%)
Grade 4 TEAE: Pyrexia (Total (N = 14)): 0 (0) n (%)
Grade 4 TEAE: Rash generalized (Total (N = 14)): 0 (0) n (%)
Grade 4 TEAE: Thrombocytopenia (Total (N = 14)): 0 (0) n (%)
Grade 4 TEAE: White blood cell count decreased (Total (N = 14)): 0 (0) n (%)
Number of patients with at least one related TEAE (Total (N = 14)): 13 (92.9) n (%)
TEAE: Abdominal pain (Total (N = 14)): 2 (14.3) n (%)
TEAE: Anaemia (Total (N = 14)): 5 (35.7) n (%)
TEAE: Back pain (Total (N = 14)): 2 (14.3) n (%)
TEAE: C-reactive protein increased (Total (N = 14)): 2 (14.3) n (%)
TEAE: Decreased appetite (Total (N = 14)): 3 (21.4) n (%)
TEAE: Diarrhoea (Total (N = 14)): 4 (28.6) n (%)
TEAE: Dysgeusia (Total (N = 14)): 3 (21.4) n (%)
TEAE: Fatigue (Total (N = 14)): 4 (28.6) n (%)
TEAE: Headache (Total (N = 14)): 2 (14.3) n (%)
TEAE: Hypertriglyceridaemia (Total (N = 14)): 2 (14.3) n (%)
TEAE: Hyperuricaemia (Total (N = 14)): 2 (14.3) n (%)
TEAE: Hypocalcaemia (Total (N = 14)): 3 (21.4) n (%)
TEAE: Hypokalaemia (Total (N = 14)): 3 (21.4) n (%)
TEAE: Insomnia (Total (N = 14)): 2 (14.3) n (%)
TEAE: Nasopharyngitis (Total (N = 14)): 2 (14.3) n (%)
TEAE: Nausea (Total (N = 14)): 3 (21.4) n (%)
TEAE: Neutropenia (Total (N = 14)): 3 (21.4) n (%)
TEAE: Neutrophil count decreased (Total (N = 14)): 2 (14.3) n (%)
TEAE: Platelet count decreased (Total (N = 14)): 6 (42.9) n (%)
TEAE: Pyrexia (Total (N = 14)): 3 (21.4) n (%)
TEAE: Thrombocytopenia (Total (N = 14)): 6 (42.9) n (%)
TEAE: Weight decreased (Total (N = 14)): 3 (21.4) n (%)
TEAE: White blood cell count decreased (Total (N = 14)): 4 (28.6) n (%)
Neutrophil count decreased leading to dose reduction or dose delay (all 14 patients): 14.3%
Patients with at least one TEAE (all 14 patients): 92.9%
Platelet count decreased leading to dose reduction or dose delay (all 14 patients): 28.6%
TEAEs that led to dose reduction or dose delay (all 14 patients): 57.1%
TEAEs that led to treatment discontinuation (all 14 patients): 42.9%
Recommended phase II dose (RP2D) (oral): 40 mg BIW
Maximum tolerated dose (MTD) (oral, 4-week cycles): 40 mg BIW
